Experimental data reported in ChEMBL document CHEMBL1145458, “Novel vanilloid receptor-1 antagonists: 1. Conformationally restricted analogues of trans-cinnamides” (J Med Chem, 2007).
Activity calls are given as the source filed them. The calls are words filed in the database; no cut-off is given here.

Columns and labels:
[1] = molecular target: T1, Transient receptor potential cation channel subfamily V member 1 (Rattus norvegicus, UniProt O35433); experiment: Antagonist activity at rat TRPV1 expressed in CHO cells assessed as inhibition of acid-induced calcium influx; assay type: functional, cell-based
How it was run: (§1)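 CHO cells stably transfected with human or rat TRPV1 were preincubated with compound for 2 min at room temperature. After washout, uptake was read by scintillation counting. IC50 values come from inhibition curves, averaging at least two experiments run in triplicate.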

[2] = molecular target: T1, Transient receptor potential cation channel subfamily V member 1; experiment: Antagonist activity at rat TRPV1 expressed in CHO cells assessed as inhibition of capsaicin-induced calcium influx; assay type: functional, cell-based
How it was run: (§2)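 Human or rat TRPV1-CHO cells were preincubated with compound for 2 min at room temperature in HBSS with 0.1 mg/mL BSA and 1 mM HEPES pH 7.4. Cells were washed and radioactivity counted. IC50 is the mean of at least two experiments, triplicate per concentration, ±SEM.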

[3] = molecular target: T2, Transient receptor potential cation channel subfamily V member 1 (Homo sapiens, UniProt Q8NER1); experiment: Agonist activity at TRPV1 expressed in CHO cells; assay type: functional, cell-based
[4] = molecular target: T2, Transient receptor potential cation channel subfamily V member 1; experiment: Antagonist activity at human TRPV1 expressed in CHO cells assessed as inhibition of capsaicin-induced calcium influx; assay type: functional, cell-based; how it was run: as §2
[5] = molecular target: T2, Transient receptor potential cation channel subfamily V member 1; experiment: Antagonist activity at human TRPV1 expressed in CHO cells assessed as inhibition of acid-induced calcium influx; assay type: functional, cell-based; how it was run: as §1
[6] = Tmax in Sprague-Dawley rat at 5 mg/kg, po; assay type: ADME, organism-based; design: dose 5 mg/kg, route oral; details: in vivo
How it was run: (§3)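 Sprague-Dawley rats were dosed orally at 5 mg/kg as a suspension in 5% Tween 80 in Oraplus. Cmax, tmax, AUC0-∞ and oral bioavailability were determined. Values are means of n = 2 animals per study, or of five studies.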

[7] = Cmax in Sprague-Dawley rat at 5 mg/kg, po; assay type: ADME, organism-based; design: dose 5 mg/kg, route oral; details: in vivo; how it was run: as §3
Rattus norvegicus = experiment: Blockade of capsaicin-induced hypothermic response in Sprague-Dawley rat at 40 mg/kg, po; assay type: functional, organism-based; design: dose 40 mg/kg
How it was run: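 Male Sprague-Dawley rats (175–250 g) had core temperature monitored by radiotelemetry, with a 30 min baseline. Compound or vehicle was given by oral gavage in OraPlus/5% Tween-80 (5 mL/kg), at 40 mg/kg p.o., n = 8 per group. After 90 min, capsaicin 10 mg/kg or vehicle was injected intraperitoneally.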

[8] = AUC (0-infinity) in Sprague-Dawley rat at 5 mg/kg, po; assay type: ADME, organism-based; design: time infinity, dose 5 mg/kg, route oral; details: plasma; how it was run: as §3
[9] = Half life in Sprague-Dawley rat at 2 mg/kg, iv; assay type: ADME, organism-based; design: dose 2 mg/kg, route intravenous; details: in vivo
How it was run: (§4)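 Male Sprague-Dawley rats received a single intravenous dose of 2 mg/kg given as a solution in DMSO. Plasma AUC0-∞, clearance, Vss and t1/2 were derived. Values are means of n = 2 animals per study, or of four studies.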

[10] = AUC (0-infinity) in Sprague-Dawley rat at 2 mg/kg, iv; assay type: ADME, organism-based; design: time infinity, dose 2 mg/kg, route intravenous; details: plasma; how it was run: as §4
[11] = Bioavailability in Sprague-Dawley rat at 5 mg/kg, po; assay type: ADME, organism-based; details: in vivo; how it was run: as §3
[12] = Volume of distribution at steady state in Sprague-Dawley rat at 2 mg/kg, iv; assay type: ADME, organism-based; design: dose 2 mg/kg, route intravenous; details: in vivo, read-out: Vss; how it was run: as §4
[13] = Clearance in Sprague-Dawley rat at 2 mg/kg, iv; assay type: ADME, organism-based; design: dose 2 mg/kg, route intravenous; details: in vivo; how it was run: as §4
[14] = AUC (0-infinity) in Sprague-Dawley rat at 3 mg/kg, iv; assay type: ADME, organism-based; design: time infinity, dose 3 mg/kg, route intravenous; details: plasma

T2 sequence (Q8NER1 whole entry): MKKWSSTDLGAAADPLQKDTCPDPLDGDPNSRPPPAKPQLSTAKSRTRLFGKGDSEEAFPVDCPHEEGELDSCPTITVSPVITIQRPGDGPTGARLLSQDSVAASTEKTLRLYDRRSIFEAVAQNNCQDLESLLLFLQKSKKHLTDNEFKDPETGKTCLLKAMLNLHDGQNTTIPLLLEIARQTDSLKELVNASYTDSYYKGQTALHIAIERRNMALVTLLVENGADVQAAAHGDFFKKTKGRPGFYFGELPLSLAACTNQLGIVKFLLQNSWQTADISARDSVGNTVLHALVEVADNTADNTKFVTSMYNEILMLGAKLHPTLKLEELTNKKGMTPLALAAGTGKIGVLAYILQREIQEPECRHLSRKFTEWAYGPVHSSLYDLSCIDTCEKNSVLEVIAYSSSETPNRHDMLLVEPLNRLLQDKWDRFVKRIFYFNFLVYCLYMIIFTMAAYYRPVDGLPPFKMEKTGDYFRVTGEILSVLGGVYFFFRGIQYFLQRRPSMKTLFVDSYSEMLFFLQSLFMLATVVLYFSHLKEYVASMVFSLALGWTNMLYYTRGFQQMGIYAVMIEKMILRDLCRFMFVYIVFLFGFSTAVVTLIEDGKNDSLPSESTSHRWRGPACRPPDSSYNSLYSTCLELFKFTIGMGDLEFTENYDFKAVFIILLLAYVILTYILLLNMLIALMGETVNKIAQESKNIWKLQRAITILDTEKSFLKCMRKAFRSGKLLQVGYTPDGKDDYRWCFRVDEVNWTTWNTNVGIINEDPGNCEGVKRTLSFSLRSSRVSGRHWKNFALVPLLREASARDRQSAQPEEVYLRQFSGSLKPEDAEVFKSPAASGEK
T1 sequence (O35433 whole entry): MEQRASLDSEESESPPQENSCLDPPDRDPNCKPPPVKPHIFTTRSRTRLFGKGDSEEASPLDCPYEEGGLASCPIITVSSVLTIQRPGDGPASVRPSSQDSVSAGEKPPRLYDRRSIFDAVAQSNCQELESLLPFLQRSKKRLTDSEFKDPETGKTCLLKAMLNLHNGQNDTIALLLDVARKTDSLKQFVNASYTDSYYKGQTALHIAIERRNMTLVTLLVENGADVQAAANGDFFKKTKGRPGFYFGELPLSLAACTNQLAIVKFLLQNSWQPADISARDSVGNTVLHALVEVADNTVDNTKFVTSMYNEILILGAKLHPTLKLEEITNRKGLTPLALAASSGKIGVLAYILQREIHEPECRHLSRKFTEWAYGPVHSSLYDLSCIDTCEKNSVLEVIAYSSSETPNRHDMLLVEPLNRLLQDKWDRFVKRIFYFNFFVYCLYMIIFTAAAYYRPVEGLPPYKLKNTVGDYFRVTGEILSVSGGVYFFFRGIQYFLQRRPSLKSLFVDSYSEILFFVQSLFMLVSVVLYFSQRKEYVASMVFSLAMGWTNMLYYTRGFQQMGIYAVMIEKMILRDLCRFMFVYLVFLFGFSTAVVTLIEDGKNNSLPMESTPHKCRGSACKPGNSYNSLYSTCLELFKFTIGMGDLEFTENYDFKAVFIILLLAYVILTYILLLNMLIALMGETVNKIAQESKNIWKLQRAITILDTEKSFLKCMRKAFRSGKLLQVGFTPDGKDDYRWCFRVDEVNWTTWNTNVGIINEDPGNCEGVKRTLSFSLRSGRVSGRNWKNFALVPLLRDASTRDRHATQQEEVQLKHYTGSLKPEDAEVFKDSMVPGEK

| IC50 [1] [µM] | IC50 [2] [µM] | EC50 [3] [µM] | Structure (SMILES) | also measured |
| --- | --- | --- | --- | --- |
| > 4 | 1.21 | > 4 | CC(C)(C)c1ccc(-c2cncc(Nc3ccc4c(c3)OCCO4)c2)cc1 |  |
| > 4 | > 4 | > 4 | CC(C)(C)c1ccc(-c2cc(Nc3ccc4c(c3)OCCO4)ccn2)cc1 |  |
| 0.68 | 0.12 | > 4 | CC(C)(C)c1ccc(-c2cc(Nc3ccc4c(c3)OCCO4)ncn2)cc1 | IC50 [4]: 0.051 µM; IC50 [5]: 0.27 µM |
| > 4 | > 4 | > 4 | CC(C)(C)c1ccc(/C=C2\CCCN(c3ccc4c(c3)OCCO4)C2=O)cc1 |  |
| 1.2 | 0.43 | > 4 | FC(F)(F)c1ccc(-c2cc(Nc3ccc4c(c3)OCCO4)ncn2)cc1 | IC50 [4]: 0.12 µM; IC50 [5]: 0.25 µM |
| > 4 | > 4 | > 4 | CC(C)(C)c1ccc(-c2cncc(Nc3ccc4c(c3)OCCO4)n2)cc1 |  |
| > 4 | 0.84 | > 4 | CC(C)(C)c1ccc(-c2cc(Nc3ccc4c(c3)OCCO4)cnn2)cc1 |  |
| > 4 | > 4 | > 4 | CC(C)(C)c1ccc(-c2cc(Sc3ccc4c(c3)OCCO4)ncn2)cc1 |  |
| > 4 | 0.78 | > 4 | CC(C)(C)c1ccc(-c2cnnc(Nc3ccc4c(c3)OCCO4)c2)cc1 |  |
|  |  | > 4 | FC(F)(F)c1ccc(-c2cc(Oc3ccc4cccnc4c3)ncn2)cc1 | Tmax [6]: 1.2 h; Cmax [7]: 300 ng/mL; Activity (Rattus norvegicus): Active; AUC(0-inf) [8]: 2040 ng·h/mL; half-life [9]: 2.8 h; AUC(0-inf) [10]: 1590 ng·h/mL; IC50 [4]: 0.0037 µM; bioavailability [11]: 31%; IC50 [5]: 0.0042 µM; Vd [12]: 3 L/kg |
| 1.3 | 0.23 | > 4 | CC(C)(C)c1ccc(-c2ccnc(Nc3ccc4c(c3)OCCO4)c2)cc1 |  |
| > 4 | > 4 | > 4 | CC(C)(C)c1ccc(-c2ccnc(Nc3ccc4c(c3)OCCO4)n2)cc1 |  |
| 0.0066 |  | > 4 | FC(F)(F)c1ccc(-c2cc(Nc3ccc4cccnc4c3)ncn2)cc1 | Tmax [6]: 5 h; Cmax [7]: 26 ng/mL; clearance [13]: 51.7 mL/min/kg; AUC(0-inf) [8]: 94 ng·h/mL; half-life [9]: 1.7 h; AUC(0-inf) [10]: 320 ng·h/mL; IC50 [4]: 0.0006 µM; bioavailability [11]: 6%; IC50 [5]: 0.0003 µM; Vd [12]: 3 L/kg |
| > 4 | 0.914 | > 4 | CC(C)(C)c1ccc(-c2cc(Cc3ccc4c(c3)OCCO4)ncn2)cc1 |  |
| > 4 | > 4 | > 4 | CC(C)(C)c1ccc(-c2cccc(Nc3ccc4c(c3)OCCO4)c2)cc1 |  |
| 2.2 | > 4 | > 4 | CN(c1ccc2c(c1)OCCO2)c1cc(-c2ccc(C(C)(C)C)cc2)ncn1 |  |
| > 4 | > 4 | > 4 | CC(C)(C)c1ccc(Cc2cccn(-c3ccc4c(c3)OCCO4)c2=O)cc1 |  |
| > 4 | > 4 | > 4 | CC(C)(C)c1ccc(-c2cccc(Nc3ccc4c(c3)OCCO4)n2)cc1 |  |
|  |  | > 4 | CC(C)(C)c1ccc(/C=C/C(=O)Nc2ccc3c(c2)OCCO3)cc1 | AUC(0-inf) [14]: 680 ng·h/mL |
| > 4 | > 4 | > 4 | CC(C)(C)c1ccc(-c2nccc(Nc3ccc4c(c3)OCCO4)n2)cc1 |  |
| 0.67 |  | > 4 | CC(C)(C)c1ccc(-c2cc(Oc3ccc4c(c3)OCCO4)ncn2)cc1 |  |
| > 4 | 0.76 | > 4 | CC(C)(C)c1ccc(-c2ncnc(Nc3ccc4c(c3)OCCO4)n2)cc1 |  |
| 0.022 | 0.002 | > 4 | CC(C)(C)c1ccc(-c2cc(Nc3ccc4cccnc4c3)ncn2)cc1 | Tmax [6]: 0.5 h; Cmax [7]: 34 ng/mL; clearance [13]: 48.3 mL/min/kg; AUC(0-inf) [8]: 79 ng·h/mL; half-life [9]: 1.6 h; AUC(0-inf) [10]: 340 ng·h/mL; IC50 [4]: 0.0019 µM; bioavailability [11]: 5%; IC50 [5]: 0.0069 µM; Vd [12]: 3.1 L/kg |
